Bioassay records from PubChem.
MLL AF4-AF9 inh = MLL-AF4/AF9 protein interaction inhibition. P42568. AlphaScreen, biotin-AF4 peptide binding to FLAG-AF9. inhibition, % at 10 µM. 350,000 compounds, 0.47% hits;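 active = every replicate reaching a set inhibition limit, whatever the replicate mean, cut at about 25% in these data; inconclusive = mean inhibition reaches that limit but some replicates miss it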;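 note: 0% = plate neutral control median and 100% = total signal loss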
GSIS activator = primary screen for activators of insulin secretion dependent on glucose, INS-1E cells, GLuc reporter luminescence. INS-1E GLuc reporter insulin secretion, 2-3 h. activation, % at 16.6 µM. 370,000 compounds, 0.61% hits;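 active = lowest replicate activation of at least 40%, so every replicate reaches that level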;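 note: 0% = median of neutral control wells and 100% = median of IBMX positive control wells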
Ecoli rRNA inh = inhibits bacterial ribosomal RNA function over humanized ribosomes. 350,000 compounds, 1.6% hits. AID 720706. E. coli WT GFP vs humanized-ribosome RFP mutants, fluorescence, 24 h; active compounds read low; DMSO median 0, no signal -100. GFP signal change (wild-type ribosome), % (test concentration not listed);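 active = significant combined selectivity score with lowered wild-type GFP, culture density cut under 30%, mutant RFP and density less affected; inactive = any of these conditions unmet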
E-sel inducer = induces E-selectin expression in human endothelial cells. P16581. 260,000 compounds, 0.37% hits. activation, % at 7.58 µM. HUVEC E-selectin immunofluorescence imaging; normalized: neutral wells 0, TNF-alpha wells 100;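 active = mean E-selectin-positive cell signal at least 10% of the positive control, reached in at least 60% of replicates, without over 20% cell loss; inconclusive = no rule given, readout overlaps actives, possibly toxicity-flagged; inactive = the rest, including those meeting only one limit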
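Material: HUVEC primary endothelial cells; Amount: 3,000 cells per well; Dosing: single concentration; Medium: EGM-2 growth medium on 0.1% gelatin-coated wells; Read-out basis: percent E-selectin-positive cells; Signal: immunofluorescence imaging; Control set: TNF-alpha, DMSO.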
RAD52 inh = inhibitors of human RAD52 DNA annealing. P43351. recombinant RAD52 DNA annealing, FRET fluorescence. inhibition, % at 18.7 µM. 360,000 compounds, 0.46% hits;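 active = every replicate showing at least 50% inhibition; inconclusive = mean inhibition at least 50% but not in every replicate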
Target sequence (P43351 whole entry, looked up): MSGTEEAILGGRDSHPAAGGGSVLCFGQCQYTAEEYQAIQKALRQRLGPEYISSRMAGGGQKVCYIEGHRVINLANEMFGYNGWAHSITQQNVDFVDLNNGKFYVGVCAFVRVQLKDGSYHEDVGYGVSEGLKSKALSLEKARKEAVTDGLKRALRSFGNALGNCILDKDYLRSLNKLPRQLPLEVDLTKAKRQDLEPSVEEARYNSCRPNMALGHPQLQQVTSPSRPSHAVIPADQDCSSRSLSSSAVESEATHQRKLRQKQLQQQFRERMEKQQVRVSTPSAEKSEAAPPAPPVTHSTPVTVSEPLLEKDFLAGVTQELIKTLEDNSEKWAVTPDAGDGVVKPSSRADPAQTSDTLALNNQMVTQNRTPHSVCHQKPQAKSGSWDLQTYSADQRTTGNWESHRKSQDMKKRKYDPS
RAD54 inh = inhibitors of human RAD54 branch migration; inhibition, % at 10.4 µM; 360,000 compounds, 0.14% hits; Q92698; AID 602329; RAD54 Holliday junction branch migration, FAM/BHQ fluorescence;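 active = mean normalized replicate activity at least 40 and at least half of replicates scoring 40 or more; inconclusive = only one of the two criteria met; inactive = mean below 40 and under half of replicates reaching 40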;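 note: 0% = median of neutral control wells and 100% = median of positive control wells; inhibitors cause a drop in the FAM fluorescence signal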
DNA binding = counter-screen for Rad54 inhibitors: DNA binding compounds | 460 compounds, 8% hits | Acridine orange-DNA displacement, fluorescence polarization, 20 min | AC50, µM (highest dose often 35 µM), inactives show at the top dose activity change, negative = DNA binding | shares compounds with RAD54 inh | AID 651673;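 active = signal drop giving an AC50 within twice the top valid tested concentration of each sample, actives reach about 35 µM in these data; inactive = activity opposite to expected, plus the rest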;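 note: polarization loss reports compound binding to salmon sperm DNA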
Alpha interfer = counter-screen: AlphaScreen signal interference. AC50, µM (doses to about 12 µM), for inactives: at the highest dose activity change, negative = inhibition. signal luminescence. 530 compounds, 45% hits. shares compounds with MLL AF4-AF9 inh; cut-off not given, nearly all actives have AC50 up to about 14 µM
DNA binder FP = counter-screen for RAD52 inhibitors: DNA binding compounds; shares compounds with RAD52 inh; Salmon sperm DNA/acridine orange FP displacement; AID 652128; AC50, µM; 1,000 compounds, 8% hits;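 active = fitted half-maximal concentration for signal loss at or below twice the highest dose tested, in every separate run, actives reach about 64 µM in these data; inconclusive = runs disagree, or flat partial signal loss, or poor fit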
The depositor's hits bear a star; i = inactive; ? = inconclusive; · = no result shown. Rows were chosen to be rich in hits. Some 2.6% of all compounds tested hit in one or more screens of this group.

SMILES	MLL AF4-AF9 inh	GSIS activator	Ecoli rRNA inh	E-sel inducer	RAD52 inh	RAD54 inh	DNA binding	DNA binder FP	others
CN1C(=O)c2cc(NC(=O)C3CCCC3)ccc2OC[C@@H]2O[C@H](CC(=O)NCC(F)(F)F)CC[C@H]21	-1	7	1	0	-12	17	·	·
COc1ccc(NC(=O)Nc2ccc3c(c2)C(=O)N([C@H](C)CO)C[C@H](C)[C@H](CN(C)S(=O)(=O)c2ccccc2)OCCCC[C@@H](C)O3)cc1	2	13	-1	·	-2	-7	·	·
CCN1CCN(c2cc(C)c3cc(NC(=S)N4CCC5(CC4)OCCO5)ccc3n2)CC1	-39	16	-3	0	56*	?	-12%	i
Cc1cc(C)cc(OCC(O)CN2CCC(CN3C(=O)c4cccc5cccc(c45)C3=O)CC2)c1 (stereo unspecified)	30*	-22	-55	0	95*	66*	-15%	i	Alpha interfer=-33%
CN1CCCN(c2cc(-c3ccc4ccccc4c3)nc3ccnn23)CC1	9	0	11	150*	104*	64*	-4%	i
CCCN(CCC)CCCNC(=O)c1cc2cc3ccc(OC)cc3nc2o1	·	·	·	·	·	?	-18%	·
CCCCc1c(-c2ccc(OC)c(OC)c2)ncn1CCc1ccccc1OC	11	-25	-63	0	28	·	·	·
C[C@@H]1CCCCO[C@H](CN(C)C)[C@@H](C)CN([C@H](C)CO)C(=O)c2cc(NC(=O)Nc3ccc(C(F)(F)F)cc3)ccc2O1	2	6	0	0	23	-5	·	·
COc1ccc(-c2nc(C(=O)NCCCN3CCOCC3)cc3c2[nH]c2ccccc23)cc1OC	9	-2	·	·	83*	94*	-21%	i
C[C@@H]1CN([C@H](C)CO)C(=O)c2cc(NC(=O)CCCN(C)C)ccc2O[C@@H](C)CCCCO[C@H]1CN(C)Cc1ccc2c(c1)OCO2	2	5	2	0	7	-3	·	·
COCC#Cc1ccc2c(c1)O[C@H](CN(C)Cc1ccc3c(c1)OCO3)[C@H](C)CN([C@@H](C)CO)S2(=O)=O	-1	14	-5	0	·	·	·	·
CN1CCN(c2nc(-c3ccncc3)nc3ccccc23)CC1	·	·	·	·	·	87*	-11%	·
COc1ccc(CCNc2c3ccccc3nc3ccccc23)cc1OC	8	8	-15	0	83*	100*	-12%	i
CN(C)CCCNc1c2c(nc3ccccc13)CCC2	8	11	18	0	78*	67*	-17%	i
Cc1cc(N2CCN(C)CC2)nc2ccc(NC(=S)NCCCN3CCN(C)CC3)cc12	4	21	9	10	82*	78*	-6%	i
CNC[C@@H]1Oc2cc(C#CCN(C)C)ccc2S(=O)(=O)N([C@@H](C)CO)C[C@@H]1C	22	3	5	0	16	-19	·	·
CCN(CC)CC(=O)Nc1cccc2c1C(=O)c1ccccc1C2=O	·	17	·	·	·	70*	2%	·
Cc1cccc(-c2nc(NCCCN(C)C)c3ccccc3n2)c1	13	2	7	·	84*	82*	-21%	i
COc1ccc2nc3cc(Cl)ccc3c(Nc3cc(CN4CCCC4)c(O)c(CN4CCCC4)c3)c2n1	47*	·	·	1	101*	124*	3.7µM*	4µM*
COc1cccc(-c2cc3nc(NCCCN(C)C)n(C)c(=O)c3s2)c1	4	12	-3	0	79*	62*	-2%	?
CCCN(CCC)CCCNC(=S)Nc1ccc2nc(N3CCCC3)cc(C)c2c1	22	7	·	1	92*	99*	-1%	i
COc1ccc2c3c(n(C)c2c1)[C@H](CO)NCC31CCN(C(=O)c2ccccc2)CC1	·	21	5	·	·	·	·	·
Cc1ccc(-c2nc(NCCN(C)C)c3ccccc3n2)cc1	0	12	3	8	71*	78*	-20%	i
CN1CCN(CCCNC(=O)c2cc3c(-c4ccc(Cl)cc4)nn(C)c3s2)CC1	8	-5	4	·	28	61*	3%	·
CN(C)CCNC(=O)c1cc2c(s1)-c1ccc(Cl)cc1SC2	?	228*	-59	7	81*	57*	8%	?
SMILES	MLL AF4-AF9 inh	GSIS activator	Ecoli rRNA inh	E-sel inducer	RAD52 inh	RAD54 inh	DNA binding	DNA binder FP	others
C[C@@H]1CN([C@@H](C)CO)C(=O)Cc2cc(N(C)C)ccc2O[C@H]1CN(C)Cc1ccc(Oc2ccccc2)cc1	·	-8	-51	1	·	·	·	·
C[C@H](CO)N1C[C@H](C)[C@H](CN(C)C)Oc2cc(C#CC3CCCCC3)ccc2S1(=O)=O	11	-20	3	0	32	-5	·	·
CCOC(=O)c1cnc2ccc(OC)cc2c1Nc1ccc(N2CCN(C)CC2)cc1	41*	-7	-10	0	88*	72*	4%	i
CCOC(=O)c1cnc2ccc(C)cc2c1NCCN1CCOCC1	-3	6	-9	0	4	?	-16%	·
COc1cccc(CNC(=O)C[C@@H]2C=C[C@H](NS(=O)(=O)c3ccccc3OC)[C@@H](CO)O2)c1	0	8	4	0	-5	12	·	·
Oc1cccc(Nc2c3ccccc3nc3ccccc23)c1	0	-25	-17	0	82*	57*	30µM*	?
C[C@@H]1CN([C@@H](C)CO)C(=O)c2cccc(NC(=O)CCCCCC(=O)Nc3ccccc3N)c2O[C@@H]1CN(C)Cc1ccccc1	0	25	0	0	-2	·	·	·
COc1ccc(Cl)c2sc(N(CCN(C)C)C(=O)C3=COCCO3)nc12	1	24	0	1	37	?	3%	·
C[C@@H]1CN([C@@H](C)CO)C(=O)Cc2cc(NC(=O)Cc3ccccc3)ccc2O[C@H]1CN(C)Cc1ccc(Oc2ccccc2)cc1	4	-14	-5	9	-27	5	·	·
C[C@@H](NC(=O)C[C@H]1C=C[C@H](NC(=O)Cc2ccccn2)[C@H](CO)O1)c1ccccc1	0	4	-1	0	-1	-1	·	·
Cc1ccc2nc3c(c(N)c2c1)CCN3C	-1	24	2	0	42	61*	-10%	i
CN(C)CC#Cc1ccc([C@@H]2[C@H](CO)N3CCCCN(C(=O)C4CC4)C[C@@H]23)cc1	-3	·	·	·	5	-2	·	·
CCc1ccc(-c2nc(CSCC(=O)N3CCN(c4ncccn4)CC3)c(C)o2)cc1	-10	-7	-8	0	-1	-5	·	·	Alpha interfer=0%
CCOC(=O)c1cnc2c(C)cc(C)cc2c1NCCCN1CCOCC1	3	19	-3	0	68*	93*	-22%	i
